The source of these data is ChEMBL document CHEMBL1135838, “alpha(1)-Adrenoceptor agonists: the identification of novel alpha(1A )subtype selective 2'-heteroaryl-2-(phenoxymethyl)imidazolines” (Bioorg Med Chem Lett, 2002).

As a reminder, the EC50 is the concentration at which the effect is half-maximal. By IC50 is commonly meant the concentration at which inhibition is half-maximal. Higher therefore signals a need for much substance.

The target in one test is T1, Alpha-1B adrenergic receptor (Homo sapiens, UniProt P35368).
T1 sequence (P35368 whole entry): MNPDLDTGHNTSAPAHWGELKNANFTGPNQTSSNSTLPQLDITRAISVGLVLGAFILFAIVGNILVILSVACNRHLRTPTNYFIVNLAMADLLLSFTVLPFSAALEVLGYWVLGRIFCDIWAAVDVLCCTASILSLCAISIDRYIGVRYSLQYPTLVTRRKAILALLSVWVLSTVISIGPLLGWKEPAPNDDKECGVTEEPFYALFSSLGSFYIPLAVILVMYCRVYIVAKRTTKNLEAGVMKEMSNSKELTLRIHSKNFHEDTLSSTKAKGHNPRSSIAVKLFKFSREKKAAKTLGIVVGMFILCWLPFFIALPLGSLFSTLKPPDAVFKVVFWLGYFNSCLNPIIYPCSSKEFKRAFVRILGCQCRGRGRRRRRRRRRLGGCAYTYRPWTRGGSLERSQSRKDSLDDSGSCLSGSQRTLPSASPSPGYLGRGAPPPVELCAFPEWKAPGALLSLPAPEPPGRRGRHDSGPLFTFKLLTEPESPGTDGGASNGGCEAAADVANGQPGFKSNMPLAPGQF
In words: Activation of recombinant human adrenergic, alpha-1B receptor expressed in rat-1 fibroblasts determined via calcium mobilization through Gq coupled PLC pathway. Type of test: functional. In a few lines: (§1)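 Rat-1 fibroblasts stably expressing cloned human α1A (clone #137-12), α1B (clone #37-11) or α1D (clone #16-7) adrenoceptor were loaded with the Calcium Green calcium-sensitive dye. Gq/PLC-coupled calcium mobilization was read on a FLIPR. Eleven-point concentration–response curves, with a top concentration typically 5 μM, were normalized to the 40 μM phenylephrine response to give pEC50 and % efficacy. Values are the mean of ≥2 experiments.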
With `CCN(CC)C(=O)c1ccccc1OCC1=NCCN1`, the EC50 was above 5010 nM.

Consider `CS(=O)(=O)Nc1ccc(F)c([C@@H](O)CN)c1` [NS-49], for which the EC50 is above 100000 nM.

On to `c1ccc(-c2ccccc2OCC2=NCCN2)nc1`, for which the EC50 was above 100000 nM.

On to `c1ccc(-c2ncc[nH]2)c(OCC2=NCCN2)c1`, for which the EC50 is above 100000 nM.

For the compound `Cc1ccoc1-c1ccccc1OCC1=NCCN1`, the concentration giving a half-maximal response (EC50) was above 100000 nM.

Take `c1coc(-c2ccccc2OCC2=NCCN2)c1`: the EC50 is 10 nM.

Regarding `Cn1nccc1-c1ccccc1OCC1=NCCN1`, the EC50 is above 100000 nM.

As to `c1ccc(-c2ccsc2)c(OCC2=NCCN2)c1`, the EC50 is 15.8 nM.

Take `c1ccc(-c2ccncn2)c(OCC2=NCCN2)c1`: the EC50 is above 100000 nM.

For `c1ccc(-c2ccns2)c(OCC2=NCCN2)c1`, the EC50 is 12.6 nM.

With `c1ccc(-c2cnccn2)c(OCC2=NCCN2)c1`, the EC50 was 631 nM.

On to `c1c[nH]c(-c2ccccc2OCC2=NCCN2)c1`, for which the EC50 is 1 nM.

In the case of `Cc1cc(-c2ccccc2OCC2=NCCN2)sn1`, the EC50 was above 100000 nM.

The target in the next test is T2, Alpha-1A adrenergic receptor (Homo sapiens, UniProt P35348).
T2 sequence (P35348 whole entry): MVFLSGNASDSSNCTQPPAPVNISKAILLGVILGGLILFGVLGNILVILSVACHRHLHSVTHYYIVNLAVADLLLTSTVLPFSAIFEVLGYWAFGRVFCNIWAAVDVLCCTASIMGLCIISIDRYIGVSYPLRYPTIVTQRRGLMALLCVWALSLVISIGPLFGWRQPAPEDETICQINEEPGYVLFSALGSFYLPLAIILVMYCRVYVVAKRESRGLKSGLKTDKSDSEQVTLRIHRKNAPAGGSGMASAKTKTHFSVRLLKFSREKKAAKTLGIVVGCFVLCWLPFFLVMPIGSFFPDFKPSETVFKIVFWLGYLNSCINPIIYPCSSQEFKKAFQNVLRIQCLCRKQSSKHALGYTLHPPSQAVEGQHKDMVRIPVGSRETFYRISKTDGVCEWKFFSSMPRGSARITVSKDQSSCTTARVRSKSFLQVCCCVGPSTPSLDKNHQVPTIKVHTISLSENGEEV
In words: Binding affinity of compound towards Alpha-1A adrenergic receptor using membranes prepared from Rat-1 fibroblasts expressing human Alpha-1A adrenergic receptor. In a few lines:
(§2)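 Radioligand binding was run on membranes from Rat-1 fibroblasts expressing human α1A, α1B or α1D adrenoceptor. Affinity is reported as pIC50 (±SEM), the mean of at least two experiments.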
Turning to `c1ccc(-c2ccccc2OCC2=NCCN2)nc1`, the IC50 is 115 nM.

Turning to `Cc1ccoc1-c1ccccc1OCC1=NCCN1`, the IC50 was 34.7 nM.

The compound `c1c[nH]c(-c2ccccc2OCC2=NCCN2)c1` showed a half-inhibitory concentration (IC50) of 32.4 nM.

A further test concerns the target T3, Alpha-1D adrenergic receptor (Homo sapiens) (UniProt P25100).
T3 sequence (whole entry): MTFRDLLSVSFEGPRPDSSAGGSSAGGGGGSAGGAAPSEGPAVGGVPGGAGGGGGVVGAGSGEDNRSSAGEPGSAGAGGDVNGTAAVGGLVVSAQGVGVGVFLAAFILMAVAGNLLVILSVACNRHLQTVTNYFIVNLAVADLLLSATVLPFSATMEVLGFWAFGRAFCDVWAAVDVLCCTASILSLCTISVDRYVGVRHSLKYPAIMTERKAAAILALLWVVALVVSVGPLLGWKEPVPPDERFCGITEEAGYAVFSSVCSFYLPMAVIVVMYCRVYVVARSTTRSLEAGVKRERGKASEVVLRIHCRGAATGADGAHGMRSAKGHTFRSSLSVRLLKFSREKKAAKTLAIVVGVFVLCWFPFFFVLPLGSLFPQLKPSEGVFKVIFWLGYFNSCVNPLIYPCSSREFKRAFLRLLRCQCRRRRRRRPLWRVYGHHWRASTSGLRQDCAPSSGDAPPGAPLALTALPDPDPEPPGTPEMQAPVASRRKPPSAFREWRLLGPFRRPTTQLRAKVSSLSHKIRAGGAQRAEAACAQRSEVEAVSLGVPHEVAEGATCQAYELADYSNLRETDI
In words: Ability to activate human alpha-1D receptor expressed in rat-1 fibroblasts as calcium mobilization through Gq coupled PLC pathway relative to phenylephrine response. Format: functional. In a few lines: as §1
For orientation: A change in cytosolic calcium serves as a functional read-out for many receptors and channels.
For `c1ccc(-c2ccsc2)c(OCC2=NCCN2)c1`, the Max worked out at 120%.

Regarding `c1ccc(-c2ccns2)c(OCC2=NCCN2)c1`, the Max was 82%.

Take `c1c[nH]c(-c2ccccc2OCC2=NCCN2)c1`: the Max was determined as 111%.

Another test addresses T1, Alpha-1B adrenergic receptor. The experiment in a line: Binding affinity of compound towards human Alpha-1B adrenergic receptor expressed in rat fibroblast membranes. Type of test: cell membranes, Membrane. In a few lines:
as §2
For the compound `c1ccc(-c2ccccc2OCC2=NCCN2)nc1`, the IC50 is 2040 nM.

Compound `Cc1ccoc1-c1ccccc1OCC1=NCCN1` showed a concentration for half-maximal inhibition (IC50) of 776 nM.

`c1c[nH]c(-c2ccccc2OCC2=NCCN2)c1`: the IC50 was 269 nM.

A further test deals with T4, Alpha-1D adrenergic receptor (Homo sapiens, UniProt P25100).
T4 sequence (P25100 whole entry): T3 sequence (whole entry)
In words: Binding affinity of compound towards human Alpha-1D adrenergic receptor expressed in rat-1 fibroblast membranes. Type of test: cell membranes. In a few lines:
as §2
The compound `c1ccc(-c2ccccc2OCC2=NCCN2)nc1` gave an IC50 of 1120 nM.

For `Cc1ccoc1-c1ccccc1OCC1=NCCN1`, the 50% inhibitory concentration (IC50) is 417 nM.

In turn, `c1c[nH]c(-c2ccccc2OCC2=NCCN2)c1` gave an IC50 of 53.7 nM.

For a further test, the target named is T4, Alpha-1D adrenergic receptor. The experiment in a line: Activation of recombinant human adrenergic, alpha-1D receptor expressed in rat-1 fibroblasts assayed via calcium mobilization through Gq coupled PLC pathway. Type of test: functional. In a few lines:
as §1
For the compound `CCN(CC)C(=O)c1ccccc1OCC1=NCCN1`, the EC50 was above 5010 nM.

As to `CS(=O)(=O)Nc1ccc(F)c([C@@H](O)CN)c1` [NS-49], the EC50 is above 100000 nM.

In the case of `c1ccc(-c2ccccc2OCC2=NCCN2)nc1`, the EC50 was above 100000 nM.

As to `c1ccc(-c2ncc[nH]2)c(OCC2=NCCN2)c1`, the EC50 is above 100000 nM.

With `Cc1ccoc1-c1ccccc1OCC1=NCCN1`, the EC50 is above 100000 nM.

Turning to `c1coc(-c2ccccc2OCC2=NCCN2)c1`, the EC50 was above 100000 nM.

`Cn1nccc1-c1ccccc1OCC1=NCCN1`: the EC50 was above 100000 nM.

For the compound `c1ccc(-c2ccsc2)c(OCC2=NCCN2)c1`, the EC50 was 12.6 nM.

With `c1ccc(-c2ccncn2)c(OCC2=NCCN2)c1`, the concentration for a half-maximal effect (EC50) was above 100000 nM.

As to `c1ccc(-c2ccns2)c(OCC2=NCCN2)c1`, the EC50 was 25.1 nM.

For `c1ccc(-c2cnccn2)c(OCC2=NCCN2)c1`, the concentration giving a half-maximal response (EC50) was above 100000 nM.

Turning to `c1c[nH]c(-c2ccccc2OCC2=NCCN2)c1`, the EC50 was 6.31 nM.

For the compound `Cc1cc(-c2ccccc2OCC2=NCCN2)sn1`, the half-maximal effective concentration (EC50) was above 100000 nM.

In another test the target is T2, Alpha-1A adrenergic receptor. The experiment in a line: Activation of recombinant human adrenergic,alpha-1A receptor expressed in rat-1 fibroblasts determined via calcium mobilization through Gq coupled PLC pathway. Type of test: functional. In a few lines:
as §1
In the case of `CCN(CC)C(=O)c1ccccc1OCC1=NCCN1`, the EC50 is above 5010 nM.

As to `CS(=O)(=O)Nc1ccc(F)c([C@@H](O)CN)c1` [NS-49], the EC50 was 316 nM.

With `c1ccc(-c2ccccc2OCC2=NCCN2)nc1`, the EC50 was 12.6 nM.

For the compound `c1ccc(-c2ncc[nH]2)c(OCC2=NCCN2)c1`, the EC50 was 100 nM.

Consider `Cc1ccoc1-c1ccccc1OCC1=NCCN1`, for which the EC50 is 3.16 nM.

For the compound `c1coc(-c2ccccc2OCC2=NCCN2)c1`, the EC50 was 1.26 nM.

`Cn1nccc1-c1ccccc1OCC1=NCCN1`: the EC50 is 39.8 nM.

Consider `c1ccc(-c2ccsc2)c(OCC2=NCCN2)c1`, for which the EC50 is 0.251 nM.

Regarding `c1ccc(-c2ccncn2)c(OCC2=NCCN2)c1`, the half-maximal effective concentration (EC50) is above 100000 nM.

Consider `c1ccc(-c2ccns2)c(OCC2=NCCN2)c1`, for which the concentration giving a half-maximal response (EC50) is 5.01 nM.

Consider `c1ccc(-c2cnccn2)c(OCC2=NCCN2)c1`, for which the EC50 was 2.51 nM.

On to `c1c[nH]c(-c2ccccc2OCC2=NCCN2)c1`, for which the EC50 was 1.26 nM.

`Cc1cc(-c2ccccc2OCC2=NCCN2)sn1`: the EC50 is 158 nM.

The target of the next test is T5, Alpha-1B adrenergic receptor (Homo sapiens) (UniProt P35368).
T5 sequence (whole entry): T1 sequence (P35368 whole entry)
In words: Activation of human alpha-1B receptor expressed in rat-1 fibroblasts by calcium mobilization of Gq coupled PLC as percent phenylephrine (40 uM) response. Type of test: functional. In a few lines: as §1
Turning to `c1coc(-c2ccccc2OCC2=NCCN2)c1`, the Max was 110%.

As to `c1ccc(-c2ccsc2)c(OCC2=NCCN2)c1`, the Max was found to be 103%.

As to `c1ccc(-c2ccns2)c(OCC2=NCCN2)c1`, the Max came to 56%.

`c1ccc(-c2cnccn2)c(OCC2=NCCN2)c1`: the Max came out at 46%.

`c1c[nH]c(-c2ccccc2OCC2=NCCN2)c1`: the Max was 104%.

In another test the target is T6, Alpha-1A adrenergic receptor (Homo sapiens) (UniProt P35348).
T6 sequence (whole entry): T2 sequence (P35348 whole entry)
In words: Ability to activate cloned human alpha-1A receptor expressed in rat-1 fibroblasts via calcium mobilization through Gq coupled PLC pathway expressed as percent of phenylephrine (40 uM) response. Type of test: functional. In a few lines: as §1
On to `CS(=O)(=O)Nc1ccc(F)c([C@@H](O)CN)c1` [NS-49], for which the Max is 86%.

For `c1ccc(-c2ncc[nH]2)c(OCC2=NCCN2)c1`, the Max stood at 122%.

As for `Cc1ccoc1-c1ccccc1OCC1=NCCN1`, the Max was determined as 99%.

In the case of `c1coc(-c2ccccc2OCC2=NCCN2)c1`, the Max amounted to 106%.

`Cn1nccc1-c1ccccc1OCC1=NCCN1`: the Max was found to be 107%.

For the compound `c1ccc(-c2ccsc2)c(OCC2=NCCN2)c1`, the Max was found to be 98%.

Turning to `c1ccc(-c2ccns2)c(OCC2=NCCN2)c1`, the Max worked out at 99%.

In the case of `c1ccc(-c2cnccn2)c(OCC2=NCCN2)c1`, the Max stood at 97%.

With `c1c[nH]c(-c2ccccc2OCC2=NCCN2)c1`, the Max was found to be 99%.

As to `Cc1cc(-c2ccccc2OCC2=NCCN2)sn1`, the Max was determined as 75%.
